# Data taken from ChEMBL document CHEMBL1154419, “Pharmacodynamic effects of telavancin against methicillin-resistant and methicillin-susceptible Staphylococcus aureus strains in the presence of human albumin or serum and in an in vitro kinetic model” (Antimicrob Agents Chemother, 2007).
# Calls of active or inactive are those of the source. The calls are words filed in the database; no cut-off is given here.
# Columns and labels:
# [1] = tested on: Staphylococcus aureus; assay: Antibacterial activity against methicillin-resistant Staphylococcus aureus ATCC 33591 after 18 to 24 hrs by macrodilution technique; format: functional
# In short: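 Broth macrodilution per CLSI, run in triplicate on separate occasions. Twofold serial drug dilutions in broth, inoculum approx. 5 × 10⁵ CFU/ml, 37°C for 18 to 24 h. MIC taken as the lowest concentration with no visible growth.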
# [2] = tested on: Staphylococcus aureus; assay: Antibacterial activity against methicillin-susceptible Staphylococcus aureus ATCC 13709 assessed as bacterial killing at 50 times MIC after 24 hrs in presence of human albumin; format: functional, organism-based
# [3] = tested on: Staphylococcus aureus; assay: Antibacterial activity against methicillin-resistant Staphylococcus aureus ATCC 33591 assessed as bacterial regrowth at 1 times MIC after 24 hrs in presence of human albumin; format: functional, organism-based
# In short: (§1)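 Static time-kill in M-H broth, in M-H broth with 40 g/liter fatty-acid-free purified human albumin, or in M-H broth with inactivated 50% human serum. Inoculum approx. 5 × 10⁵ CFU/ml, drug at 0.5, 1, 2.5, 5, 10, 25 and 50× MIC, 37°C. Samples at 0, 3, 6, 12 and 24 h plated on blood agar, counted after 24 h. Detection limit 5 × 10¹ CFU/ml. Run in duplicate.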
# [4] = tested on: Staphylococcus aureus; assay: Antibacterial activity against methicillin-resistant Staphylococcus aureus ATCC 33591 assessed as bacterial killing at 0.5 to 50 times MIC after 24 hrs in presence of 50% human serum; format: functional, organism-based; in short: as §1
# [5] = tested on: Staphylococcus aureus; assay: Antibacterial activity against methicillin-susceptible Staphylococcus aureus ATCC 13709 assessed as bacterial killing at 0.5 to 50 times MIC after 24 hrs in presence of 50% human serum; format: functional, organism-based
# [6] = tested on: Staphylococcus aureus; assay: Antibacterial activity against methicillin-resistant Staphylococcus aureus ATCC 33591 assessed as bacterial killing at 10 times MIC after 6 hrs in MH-broth; format: functional, organism-based
# In short: (§2)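 Strain diluted in M-H broth to approx. 10⁵ CFU/ml and grown 6 h into log phase, then split. Broth tubes got drug at 10× MIC directly. PBS tubes were transferred to PBS and held 3 h more, then dosed at 10× MIC. Growth controls were run in each medium. Viable counts at 0, 3, 6, 9, 12 and 24 h. Run in duplicate.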
# [7] = tested on: Staphylococcus aureus; assay: Antibacterial activity against methicillin-resistant Staphylococcus aureus ATCC 33591 assessed as bacterial killing at 10 times MIC after 24 hrs in PBS-nutrient depleted medium; format: functional, organism-based; in short: as §2
# [8] = tested on: Staphylococcus aureus; assay: Antibacterial activity against methicillin-susceptible Staphylococcus aureus ATCC 13709 assessed as bacterial regrowth at 40 mg/liter Cmax; format: functional, organism-based
# [9] = tested on: Staphylococcus aureus; assay: Antibacterial activity against methicillin-susceptible Staphylococcus aureus ATCC 13709 assessed as change in bacterial burden at 1 mg/liter after 2 hrs; format: functional
# [10] = tested on: Staphylococcus aureus; assay: Antibacterial activity against methicillin-susceptible Staphylococcus aureus ATCC 13709 assessed as change in bacterial burden at 1 mg/liter after 24 hrs; format: functional
# [11] = tested on: Staphylococcus aureus; assay: Antibacterial activity against methicillin-resistant Staphylococcus aureus ATCC 33591 assessed as change in bacterial burden at 10 mg/liter after 12 hrs; format: functional
# In short: (§3)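 In vitro kinetic model: spinner flask with 0.45-μm filter and prefilter, stirred, M-H broth at 37°C, starting inoculum approx. 5 × 10⁵ CFU/ml. Single initial drug dose of 1.0 to 40 mg/liter, with flow set to give a half-life of approx. 8 h. Viable counts at 0, 2, 4, 6, 8, 12 and 24 h. Duplicate runs per strain and concentration.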
# [12] = tested on: Staphylococcus aureus; assay: Antibacterial activity against methicillin-resistant Staphylococcus aureus ATCC 33591 assessed as change in bacterial burden at 10 mg/liter after 4 hrs; format: functional; in short: as §3
# [13] = tested on: Staphylococcus aureus; assay: Antibacterial activity against methicillin-resistant Staphylococcus aureus ATCC 33591 assessed as change in bacterial burden at 5 mg/liter after 12 hrs; format: functional; in short: as §3
# [14] = tested on: Staphylococcus aureus; assay: Antibacterial activity against methicillin-resistant Staphylococcus aureus ATCC 33591 assessed as change in bacterial burden at 5 mg/liter after 8 hrs; format: functional; in short: as §3
# [15] = tested on: Staphylococcus aureus; assay: Antibacterial activity against methicillin-resistant Staphylococcus aureus ATCC 33591 assessed as change in bacterial burden at 5 mg/liter after 2 hrs; format: functional; in short: as §3
# [16] = tested on: Staphylococcus aureus; assay: Antibacterial activity against methicillin-resistant Staphylococcus aureus ATCC 33591 assessed as change in bacterial burden at 2.5 mg/liter after 6 hrs; format: functional; in short: as §3
# [17] = tested on: Staphylococcus aureus; assay: Antibacterial activity against methicillin-resistant Staphylococcus aureus ATCC 33591 assessed as change in bacterial burden at 2.5 mg/liter after 4 hrs; format: functional; in short: as §3
# [18] = tested on: Staphylococcus aureus; assay: Antibacterial activity against methicillin-resistant Staphylococcus aureus ATCC 33591 assessed as change in bacterial burden at 1 mg/liter after 8 hrs; format: functional; in short: as §3
# [19] = tested on: Staphylococcus aureus; assay: Antibacterial activity against methicillin-susceptible Staphylococcus aureus ATCC 13709 assessed as change in bacterial burden at 5 mg/liter after 2 hrs; format: functional
# [20] = tested on: Staphylococcus aureus; assay: Antibacterial activity against methicillin-susceptible Staphylococcus aureus ATCC 13709 assessed as change in bacterial burden at 2.5 mg/liter after 24 hrs; format: functional; in short: as §3
# [21] = tested on: Staphylococcus aureus; assay: Antibacterial activity against methicillin-susceptible Staphylococcus aureus ATCC 13709 assessed as change in bacterial burden at 2.5 mg/liter after 12 hrs; format: functional
# [22] = tested on: Staphylococcus aureus; assay: Antibacterial activity against methicillin-susceptible Staphylococcus aureus ATCC 13709 assessed as change in bacterial burden at 2.5 mg/liter after 4 hrs; format: functional
# [23] = tested on: Staphylococcus aureus; assay: Antibacterial activity against methicillin-susceptible Staphylococcus aureus ATCC 13709 assessed as change in bacterial burden at 2.5 mg/liter after 2 hrs; format: functional
# [24] = tested on: Staphylococcus aureus; assay: Antibacterial activity against methicillin-resistant Staphylococcus aureus COL infected New Zealand white rabbit endocarditis model assessed as reduction in mean aortic vegetation titer at 30 mg/kg, iv twice daily after 4 days; format: functional, Aorta
# [25] = tested on: Staphylococcus aureus; assay: Antibacterial activity against methicillin-resistant Staphylococcus aureus ATCC 33591 assessed as change in bacterial burden at 20 mg/liter after 4 hrs; format: functional; in short: as §3
# [26] = tested on: Staphylococcus aureus; assay: Antibacterial activity against methicillin-resistant Staphylococcus aureus ATCC 33591 assessed as change in bacterial burden at 20 mg/liter after 8 hrs; format: functional; in short: as §3
# [27] = tested on: Staphylococcus aureus; assay: Antibacterial activity against methicillin-susceptible Staphylococcus aureus ATCC 13709 assessed as change in bacterial burden at 40 mg/liter after 24 hrs; format: functional
# [28] = tested on: Staphylococcus aureus; assay: Antibacterial activity against methicillin-susceptible Staphylococcus aureus ATCC 13709 assessed as change in bacterial burden at 40 mg/liter after 12 hrs; format: functional; in short: as §3
# [29] = tested on: Staphylococcus aureus; assay: Antibacterial activity against methicillin-susceptible Staphylococcus aureus ATCC 13709 assessed as change in bacterial burden at 40 mg/liter after 8 hrs; format: functional
# [30] = tested on: Staphylococcus aureus; assay: Antibacterial activity against methicillin-susceptible Staphylococcus aureus ATCC 13709 assessed as change in bacterial burden at 20 mg/liter after 12 hrs; format: functional
# [31] = tested on: Staphylococcus aureus; assay: Antibacterial activity against methicillin-susceptible Staphylococcus aureus ATCC 13709 assessed as change in bacterial burden at 20 mg/liter after 6 hrs; format: functional; in short: as §3
# [32] = tested on: Staphylococcus aureus; assay: Antibacterial activity against methicillin-susceptible Staphylococcus aureus ATCC 13709 assessed as change in bacterial burden at 10 mg/liter after 8 hrs; format: functional
# [33] = tested on: Staphylococcus aureus; assay: Antibacterial activity against methicillin-susceptible Staphylococcus aureus ATCC 13709 assessed as change in bacterial burden at 5 mg/liter after 8 hrs; format: functional
# [34] = tested on: Staphylococcus aureus; assay: Antibacterial activity against methicillin-susceptible Staphylococcus aureus ATCC 13709 assessed as change in bacterial burden at 5 mg/liter after 6 hrs; format: functional
smiles,measurement,setting,value
CCCCCCCCCCNCCN[C@@]1(C)C[C@H](O[C@H]2[C@H](Oc3c4cc5cc3Oc3ccc(cc3Cl)[C@@H](O)[C@@H](NC(=O)[C@@H](CC(C)C)NC)C(=O)N[C@@H](CC(N)=O)C(=O)N[C@H]5C(=O)N[C@H]3C(=O)N[C@H](C(=O)N[C@H](C(=O)O)c5cc(O)c(CNCP(=O)(O)O)c(O)c5-c5cc3ccc5O)[C@H](O)c3ccc(c(Cl)c3)O4)O[C@H](CO)[C@@H](O)[C@@H]2O)O[C@@H](C)[C@H]1O [TELAVANCIN],MIC,[1],1 µg/mL
same,Activity,[2],Active
same,Activity,[3],Active
same,Activity,[4],Active
same,Activity,[5],Active
same,Activity,[6],Active
same,Activity,[7],Active
same,Activity,[8],Active
same,deltalog10CFU/ml,[9],-0.8
same,deltalog10CFU/ml,[10],-0.5
same,deltalog10CFU/ml,[11],-5.1
same,deltalog10CFU/ml,[12],-2.2
same,deltalog10CFU/ml,[13],-4.2
same,deltalog10CFU/ml,[14],-3.6
same,deltalog10CFU/ml,[15],-0.9
same,deltalog10CFU/ml,[16],-2.7
same,deltalog10CFU/ml,[17],-1.7
same,deltalog10CFU/ml,[18],-3.5
same,deltalog10CFU/ml,[19],-1.2
same,deltalog10CFU/ml,[20],-2.9
same,deltalog10CFU/ml,[21],-4.7
same,deltalog10CFU/ml,[22],-1.6
same,deltalog10CFU/ml,[23],-1.1
same,log10CFU/g,[24],4.7
same,deltalog10CFU/ml,[25],-2.1
same,deltalog10CFU/ml,[26],-3.5
same,deltalog10CFU/ml,[27],-4.7
same,deltalog10CFU/ml,[28],-4.7
same,deltalog10CFU/ml,[29],-4.7
same,deltalog10CFU/ml,[30],-4.6
same,deltalog10CFU/ml,[31],-3.9
same,deltalog10CFU/ml,[32],-4.3
same,deltalog10CFU/ml,[33],-4
same,deltalog10CFU/ml,[34],-3.4
